According to PMC3590845 (Bioorganic & medicinal chemistry, 2012):

What was measured:
[1] = GSH-activated NO release by chemiluminescence; type: physicochemical; details: 4 mM GSH; for NO release on reaction with GSH (in words): chemiluminescence assay; for NO yield (mol)/mol of compound mean (SE): pH 7.4 phosphate buffer, 37 °C
Summary of the method: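 Pre-warmed (37 °C) pH 7.4 phosphate buffer with 4 mM GSH was sparged with inert gas until the detector response was steady. Test compound was then injected to start the reaction, and NO release was followed over time. The integrated release curve gave mol NO released per mol compound.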

H1703 cells [2] = test: Western blot of stress signaling and apoptosis; type: cell-based, human; details: 1 μM
Summary of the method: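 After treatment of H1703 cells, lysates were immunoblotted for caspase 3, caspase 7, PARP, phospho-SAPK/JNK, phospho-c-jun and ATF3. PARP was scored as the full-length band versus the 89-kDa cleaved fragment.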

[3] = tested on: H1703 cells xenografted in athymic mice; test: H1703 xenograft in athymic mice; type: in vivo; details: 20 μmol/kg ip, five times a week for four weeks
Summary of the method: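 H1703 cells (5 × 10^6) were injected s.c. into one flank of 7-week-old female athymic NCr-nu/nu mice. Dosing started once tumors reached 2 × 2 × 2 mm3, typically after four weeks. Test compound was given as Pluronic P123 micelles, and controls received vehicle (2.25% Pluronic P123 in PBS) ip. Body weights were recorded three times weekly.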

H1703 cells [4] = test: In vitro metabolism in cells followed by LC/MS; type: in vitro ADME, human; details: compound 12 at 5 μM for 5, 30 and 60 min
Summary of the method: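 H1703 cells were plated in flasks, incubated overnight at 37 °C, then exposed to test compound. At each time point, cells were scraped into 10 mM HCl and lysed by freeze–thaw, then 5-sulfosalicylic acid was added. After spinning at 8000×g for 10 min, supernatants were run on C18 LC/MS (APCI positive ions, water/acetonitrile/0.1% formic acid gradient). Parent and arylated-GSH ions were tracked as extracted ion chromatograms.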

NO release on reaction with GSH (in words) [1]	NO yield (mol)/mol of compound mean (SE) [1]	Structure (SMILES)	ATF3 level (H1703 cells [2])	Apoptosis (cleavage of PARP and caspases 3 and 7) (H1703 cells [2])	SAPK/JNK stress signaling pathway (H1703 cells [2]; phosphorylation of SAPK/JNK and c-jun after 4 h)	Body weights [3]	Decomposition / metabolic turnover in cells (H1703 cells [4])
essentially quantitative amounts of NO	2.02 (0.06) mol/mol of compound	CCOC(=O)N1CCN(/[N+]([O-])=N/Oc2ccc(C#N)cc2[N+](=O)[O-])CC1 [Compound 13]	–	–	–	–	–
essentially quantitative amounts of NO	1.96 (0.04) mol/mol of compound	CCOC(=O)N1CCCN(/[N+]([O-])=N/Oc2ccc(C#N)cc2[N+](=O)[O-])CC1 [Compound 16]	–	–	–	–	–
essentially quantitative amounts of NO	2.04 (0.01) mol/mol of compound	CCOC(=O)N1CCN(/[N+]([O-])=N/Oc2ccc([N+](=O)[O-])cc2C#N)CC1 [Compound 12]	upregulated	activated within 4 h	activated	did not affect body weights	over 1 h
essentially quantitative amounts of NO	2.01 (0.03) mol/mol of compound	CCOC(=O)N1CCCN(/[N+]([O-])=N/Oc2ccc([N+](=O)[O-])cc2C#N)CC1 [Compound 15]	–	–	–	–	–

Structure (SMILES)	NO release on reaction with GSH (in words) [1]	NO yield (mol)/mol of compound mean (SE) [1]	ATF3 level (H1703 cells [2])	Apoptosis (cleavage of PARP and caspases 3 and 7) (H1703 cells [2])	SAPK/JNK stress signaling pathway (H1703 cells [2]; phosphorylation of SAPK/JNK and c-jun after 4 h)	Body weights [3]	Decomposition / metabolic turnover in cells (H1703 cells [4])
CCOC(=O)N1CCCN(/[N+]([O-])=N/Oc2ccc([N+](=O)[O-])cc2[N+](=O)[O-])CC1 [Compound 2, reference compound]	–	2.00 (0.04) mol/mol of compound	–	–	–	–	–
CCOC(=O)N1CCN(/[N+]([O-])=N/Oc2ccc([N+](=O)[O-])cc2[N+](=O)[O-])CC1 [JS-K, reference compound]	–	1.96 (0.03) mol/mol of compound	–	–	–	–	near complete metabolic turnover of JS-K in as few as ten minutes
